Here are results for 8 compounds from publication PMC3159890 (Frontiers in Pharmacology, 2011).

What all share (format): cell-based
Series [1] deals with T1, wt-CFTR (Homo sapiens, UniProt P13569). The series is described as follows: whole-cell patch-clamp on wt-CFTR-CHO cells. An outline of the steps: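 CHO cells stably expressing wt-CFTR, kept in α-MEM-GlutaMAX with 7% FBS and 100 μM methotrexate, were plated in 35-mm dishes. Whole-cell currents sampled at 3 kHz. Holding potential −40 mV, with pulses −100 to +100 mV in 20 mV steps. Capacitance obtained from a 10 mV hyperpolarization; currents normalized per pF. Stimulation with forskolin 1 μM plus test compound 10 μM. Time course: amplitude at +40 mV plotted every 10 s.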

Series [2] concerns CHO-K1. The series is described as follows: whole-cell patch-clamp on CHO-K1 cells. The note with it: forskolin 1 μM; RP193 10 μM. The method, boiled down: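 Whole-cell clamp, seals 5–10 GΩ. Pipette (mM): Cs-aspartate/CsCl, 1 EGTA, 10 TES, 3 MgATP, pH 7.2. Bath (mM): 145 NaCl, 4 CsCl, 1 CaCl2, 1 MgCl2, 10 glucose, 10 TES, pH 7.4. Held at −40 mV, stepped −100 to +100 mV in 20 mV increments; sampled at 3 kHz. Currents normalised to capacitance (pA/pF); time course read at +40 mV every 10 s.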

The target in series [3] is G551D-CFTR (Homo sapiens, UniProt P13569, G551D). The experiment in a line: iodide efflux in G551D-CFTR-CHO cells. An outline of the steps: (§1)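 Stably transfected CHO cells (wt-CFTR or G551D-CFTR, methotrexate-selected) seeded in 24-well plates and loaded with 125I; efflux sampled robotically. Rate k = ln(125It1/125It2)/(t1–t2); response = kpeak − kbasal (min−1). Concentration-response curves expressed as percentage of maximal activation. Chloride transport inhibitors, when used, were present in both loading and efflux buffers.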

The subject of series [4] is primary cultures of human bronchial epithelial cells (HBEC). The experiment in a line: Ussing chamber short-circuit current in primary HBEC cultures. The note with it: amiloride 10 μM, luminal bath. An outline of the steps: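 Primary non-CF bronchial epithelial cells (three lung-resection donors), enzymatically isolated, grown to confluence on permeable collagen supports. Mounted in Ussing chambers in KBR at 37°C, gassed 95% O2-5% CO2. After 20–30 min equilibration and 10 min basal: amiloride 10 μM apical, forskolin 1 μM both sides, test compound basolateral, with 10–15 min stabilisation between additions. ΔIsc = plateau minus pre-addition value; Rt from +2 mV pulses every 90 s.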

Series [5] deals with T1, wt-CFTR. The experiment in a line: iodide efflux in wt-CFTR-CHO cells. The method, boiled down: as §1
For series [6], the system named is wt-CFTR-CHO cells. The series is described as follows: MTT cytotoxicity assay. To be noted: 100 μM, 24 h. The method, boiled down: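 wt-CFTR-CHO cells in α-MEM-GlutaMAX with 7% FBS and 100 μM methotrexate, exposed 24 h at 37°C to 100 μM test compound; MTT done the next day. PBS wash, then MTT (0.5 mg/ml in PBS) for 4 h at 37°C. Formazan dissolved in DMSO; OD read at 570 nm against 630 nm reference. Mean of three replicates, as percentage of control.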
On the technique in general: Tetrazolium assays rely on reduction of a dye to a coloured formazan, in cell work by metabolically active cells.

The target in series [7] is wild-type CFTR (Homo sapiens, UniProt P13569). The experiment in a line: iodide efflux in NuLi-1 cells. The method, boiled down: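 NuLi-1 cells (non-CF human bronchial epithelium, wild-type CFTR) cultured on collagen type VI-coated flasks in BEGM at 37°C, 5% CO2, media changed every 2 days, and seeded in 24-well plates. Iodide efflux stimulated by forskolin 10 μM plus test compound 100 μM. CFTR-inh172 10 μM was present in loading solution and efflux buffer.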

The target of series [8] is F508del-CFTR (Homo sapiens, UniProt P13569, DEL508-508). The series is described as follows: iodide efflux in CuFi-1 cells. The method, boiled down: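 CuFi-1 cells (F508del/F508del, CF bronchial epithelium) grown on collagen type VI-coated flasks in BEGM at 37°C, 5% CO2, media renewed every 2 days, then seeded in 24-well plates. F508del-CFTR rescued by 24 h at 27°C or 24 h at 37°C with miglustat. Iodide efflux stimulated by forskolin 10 μM plus test compound 100 μM. Chloride transport inhibitors, when used, were present in loading solution and efflux buffer.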

Series [9] concerns cAMP levels in wt-CFTR-CHO cells. The experiment in a line: cAMP-Screen ELISA determination of cAMP. The note with it: RP193 100 μM alone or with forskolin 1 μM, 10 min. An outline of the steps:
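wt-CFTR-CHO cells incubated with agents for 10 min at 37°C. Reactions then stopped and intracellular cAMP quantified by cAMP-Screen ELISA, following the kit instructions.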
For orientation: An ELISA detects its analyte on a solid surface through an enzyme-linked reagent.

Series [10] deals with T1, wt-CFTR. The experiment in a line: single-channel cell-attached patch-clamp on wt-CFTR-CHO cells. The method, boiled down:
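Cell-attached single-channel recordings on wt-CFTR-CHO cells at room temperature, seals 10–20 GΩ. Bath received forskolin 1 μM, then test compound 10 μM. Pipette (mM): 150 NaCl, 2 MgCl2, 10 TES, pH 7.4. Bath (mM): 145 NaCl, 4 KCl, 2 MgCl2, 10 TES, pH 7.4. Sampled at 3 kHz, filtered at 100 Hz (eight-pole Bessel). Potential = bath minus pipette.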
(The patch-clamp technique gives a direct electrical read-out from membranes.)

Each structure is given as a SMILES string.

One may read the EC50 as the concentration at which the effect is half-maximal. Read a low EC50 as higher potency in that assay.

For the compound `C=C[C@@]1(C)CC(=O)[C@]2(O)[C@@]3(C)[C@@H](O)CCC(C)(C)[C@@H]3[C@H](O)[C@H](OC(C)=O)[C@@]2(C)O1` [forskolin, reference compound], the “whole-cell current amplitude at +40 mV” value in series [1] (forskolin 1 μM alone) was found to be 18.4 ± 6.2 pA/pF. Moreover, the “effect on whole-cell current in CHO-K1” value in series [2] is listed as “no effect”. For the same compound, the “stimulation of iodide efflux in G551D-CFTR-CHO cells” value in series [3] (forskolin 10 μM alone, compared to basal state) was “No significant stimulation”.

For `N=C(N)NC(=O)c1nc(Cl)c(N)nc1N` [amiloride], the “change in Isc” value in [4] is −29.5 ± 4.5 μA/cm^2.

Take `CCCCc1c(-c2ccc(F)cc2)[nH]c2nccnc12` [RP185, 7-n-butyl-6-(4-fluorophenyl)-5H-pyrrolo[2,3-b]pyrazine]: the EC50 in [5] came out at 78 µM. The “cytotoxicity (cell viability, MTT)” value in series [6] was “not cytotoxic”.

As for `Br.CCCCc1c(-c2ccccc2O)[nH]c2nccnc12` [RP173, 7-n-Butyl-6-(2-hydroxyphenyl)-5H-pyrrolo[2,3-b]pyrazine hydrobromide], the “cytotoxicity (cell viability, MTT)” value in [6] was “significantly higher cytotoxicity compared to the control conditions”.

`O=C(O)c1ccc(/C=C2\SC(=S)N(c3cccc(C(F)(F)F)c3)C2=O)cc1` [CFTR-inh172, reference compound]: the “whole-cell current amplitude at +40 mV after inhibitor” value in [1] (CFTR-inh172 10 μM added after fsk 1 μM + RP193 10 μM) was found to be 8.2 ± 5.2 pA/pF. Besides, in series [7] (CFTR-inh172 10 μM), the “inhibition of RP193-stimulated iodide efflux in NuLi-1 cells” value is “abolished”. Further, the “inhibition of RP193-induced iodide efflux in CuFi-1 cells” value in [8] (miglustat-treated cells, CFTRinh-172 10 μM, data not shown) is listed as “fully inhibited”.

`CCCCc1c(-c2ccc(O)cc2)[nH]c2nccnc12` [RP107, 7-n-butyl-6-(4-hydroxyphenyl)[5H]-pyrrolo[2,3-b]pyrazine]: the “cytotoxicity (cell viability, MTT)” value in [6] is reported as “significantly higher cytotoxicity compared to the control conditions”.

In the case of `CCCCc1c(-c2ccccc2F)[nH]c2nccnc12` [RP193, 7-n-butyl-6-(2-fluorophenyl)-5H-pyrrolo[2,3-b]pyrazine], the “stimulation of CFTR-dependent iodide efflux” value in [5] (RP193 100 μM without forskolin, wt-CFTR-CHO cells) was “no stimulation of CFTR activity”. Also, in series [6], the “cytotoxicity (cell viability, MTT)” value is on record as “not cytotoxic”. Also, in [9], the “dependence of CFTR potentiation on intracellular cAMP levels” value is reported as “independent of intracellular cAMP levels”. Moreover, the “time to significant increase of the whole-cell current” value in series [1] (RP193 10 μM in presence of forskolin 1 μM) lay in the range of 5 to 7 min. Also, the “whole-cell current amplitude at +40 mV” value in series [1] (RP193 10 μM in the presence of 1 μM fsk) is reported as 113.8 ± 15.1 pA/pF. Further, in [2], the “effect on whole-cell current in CHO-K1” value is on record as “no effect”. Besides, the “single-channel CFTR activity, cell-attached” value in series [10] (RP193 10 μM in bath, in presence of forskolin 1 μM) is “progressive and sustained CFTR activity was recorded”. Further, the average unitary conductance in [10] (forskolin 1 μM + RP193 10 μM, n = 4) was determined as 8.1 ± 0.0 pS. Further, the “stimulation of iodide efflux in NuLi-1 cells” value in series [7] (RP193 100 μM in presence of forskolin 10 μM) was “stimulated CFTR in NuLi-1 cells”. For the same compound, the “stimulation of iodide efflux in CuFi-1 cells” value in series [8] (cells 24 h at 27°C, RP193 100 μM in presence of forskolin 10 μM) is reported as “iodide efflux significantly higher than with forskolin alone”; in series [8] (cells cultivated at 37°C, RP193 100 μM + forskolin 10 μM) it was “did not stimulate iodide efflux”; in [8] (cells non-treated with miglustat), “no effect”. Moreover, the “stimulation of iodide efflux in G551D-CFTR-CHO cells” value in series [3] (RP193 10 μM in presence of forskolin 10 μM, n = 4) is given as “stimulated an efflux”; in series [3] (RP193 alone, not shown), “did not have any effect”.

For the compound `Br.CCCCc1c(-c2cccc(O)c2)[nH]c2nccnc12` [RP146, 7-n-Butyl-6-(3-hydroxyphenyl)-5H-pyrrolo[2,3-b]pyrazine hydrobromide], the response in [5] was half-maximal at 97 µM (EC50). In series [6], the “cytotoxicity (cell viability, MTT)” value is listed as “significantly higher cytotoxicity compared to the control conditions”.
